The record followed here is ChEMBL document CHEMBL1147008, “Design, synthesis, and biological activities of madindoline analogues” (2006).

In this experiment the test system is 7TDI. Put plainly: Inhibition of IL6-dependent growth of 7TDI cells at 10 uM relative to madindoline A. It is filed as functional, Mus musculus. In outline:
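IL-6-dependent 7TDI cell line; growth inhibition measured with each analogue present at 10 μM. Values expressed against the natural compound.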
With `CC1=C(C)C(=O)C(C)(CN2c3ccccc3[C@]3(O)CCO[C@H]23)C1=O`, the Activity stood at 0.

The compound `CCCCCCCCCC1=C(C)C(=O)[C@](C)(CN2c3ccccc3[C@]3(O)CCO[C@H]23)C1=O` registered an Activity of 3.9.

Take `CC1=C(Cc2ccccc2)C(=O)[C@@](C)(CN2c3ccccc3[C@]3(O)CCO[C@H]23)C1=O`: the Activity is reported as 0.9.

In the case of `CCCCC1=C(C)C(=O)[C@@](C)(CN2c3ccccc3[C@]3(OC(=O)c4ccccc4)CCO[C@H]23)C1=O`, the Activity is on record as 2.6.

`CCCCCC(=O)O[C@@]12CCO[C@@H]1N(C[C@]1(C)C(=O)C(C)=C(CCCC)C1=O)c1ccccc12`: the Activity amounted to 2.6.

In turn, `CC1=C(C)C(=O)CC1=O` yielded an Activity of 0.

`O[C@@]12CCO[C@@H]1Nc1ccccc12` yielded an Activity of 0.

Consider `CCCCC1=C(C)C(=O)[C@@](C)(CN2c3ccc(Cl)cc3[C@]3(O)CCO[C@H]23)C1=O`, for which the Activity is 0.8.

The compound `CCCCCCCCCCCCCCCCCCCCCC1=C(C)C(=O)[C@](C)(CN2c3ccccc3[C@]3(O)CCO[C@H]23)C1=O` displayed an Activity of 0.

Turning to `CCCCC1=C(C)C(=O)[C@@](C)(CN2c3ccccc3[C@@]3(O)CCO[C@@H]23)C1=O`, the Activity is on record as 0.

`CCCCCCCC1=C(C)C(=O)[C@](C)(CN2c3ccccc3[C@]3(O)CCO[C@H]23)C1=O`: the Activity is 3.2.

Regarding `CCCCC1=C(C)C(=O)[C@@](C)(CN2c3ccc(Br)cc3[C@]3(O)CCO[C@H]23)C1=O`, the Activity came out at 2.8.

For `CCCCC1=C(C)C(=O)[C@@](C)(Cn2cc(CCO)c3ccccc32)C1=O`, the Activity is on record as 0.9.

In the case of `CCCCCCCCCCCC1=C(C)C(=O)[C@](C)(CN2c3ccccc3[C@]3(O)CCO[C@H]23)C1=O`, the Activity stood at 3.4.

As for `CCC1=C(C)C(=O)[C@](C)(CN2c3ccccc3[C@]3(O)CCO[C@H]23)C1=O`, the Activity amounted to 0.

For the compound `CCCCC1=C(C)C(=O)[C@@](C)(CN2c3ccccc3[C@]3(O)CCO[C@H]23)C1=O`, the Activity was 1.

With `CCCCC1=C(C)C(=O)[C@@](C)(CN2c3ccc(I)cc3[C@]3(O)CCO[C@H]23)C1=O`, the Activity worked out at 2.8.

In the case of `CCCCCCCCCC(=O)O[C@@]12CCO[C@@H]1N(C[C@]1(C)C(=O)C(C)=C(CCCC)C1=O)c1ccccc12`, the Activity was found to be 0.

As for `CCCCC1=C(C)C(=O)[C@@](C)(CN2c3ccccc3[C@]3(OC(C)=O)CCO[C@H]23)C1=O`, the Activity is 1.2.
